Experimental data reported in ChEMBL document CHEMBL1126561, “Synthesis and biological evaluation of N4-substituted imidazo- and v-triazolo[4,5-d]pyridazine nucleosides” (J Med Chem, 1993).
Values after ≈ are worked out from the molar mass of the structure shown.

Columns and labels:
Homo sapiens [1] = species: Homo sapiens; assay: Evaluated for inhibition of adenosine accumulation in human erythrocytes at the concentration of 10 uM of compound; type: functional
Method in brief: (§1)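 Inhibitor-stop assay of human erythrocytes (10% suspension, v/v) at room temperature. Analogue (up to 10 μM) was preincubated with triplicate cell aliquots for 10 min, then [8-¹⁴C]adenosine was added (final 10 μM). Uptake was stopped after 0.5 s with ice-cold 750 μM dilazep and centrifugation through oil. Cell radioactivity was counted, corrected for extracellular trapping.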

B16 [2] = assay: Compound was tested in vitro for growth inhibitory activity against B16 melanoma cell line; type: functional; conditions: Mus musculus, read-out: ID50 (the source's name)
Method in brief: (§2)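 B16 melanoma cells in RPMI-1640 with 15% heat-inactivated FBS and antibiotics, seeded at 2-3 × 10³ cells/well on day 0. Graded analogue (12 concentrations) added day 1, then 3 days at 37 °C. MTT 4 h, formazan dissolved in acidic isopropanol, absorbance read. ID50 from curve fit, eight determinations per concentration.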

Homo sapiens [3] = species: Homo sapiens; assay: Compound was tested for the inhibition of adenosine transport into human erythrocytes; type: functional; method in brief: as §1
[4] = molecular target: T1, Adenosine deaminase (Bos taurus) (UniProt P56658); assay: Tested for percentage inhibition against adenosine deaminase at the concentration 100 uM
T1 sequence (whole entry): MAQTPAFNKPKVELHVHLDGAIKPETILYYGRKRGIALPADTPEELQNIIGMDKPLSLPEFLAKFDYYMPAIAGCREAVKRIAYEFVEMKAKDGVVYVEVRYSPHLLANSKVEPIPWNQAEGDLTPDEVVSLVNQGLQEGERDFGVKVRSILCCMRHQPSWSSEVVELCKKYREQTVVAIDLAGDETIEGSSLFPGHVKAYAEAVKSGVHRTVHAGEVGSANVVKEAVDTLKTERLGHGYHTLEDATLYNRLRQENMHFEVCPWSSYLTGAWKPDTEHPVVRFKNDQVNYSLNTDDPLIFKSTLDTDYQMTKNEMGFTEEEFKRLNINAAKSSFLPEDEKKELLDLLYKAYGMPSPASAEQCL
Method in brief: (§3)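 Calf intestinal mucosa ADA (0.003 unit) in 1 mL of 50 mM potassium phosphate, pH 7.4, at 30 °C. Substrate was 25 μM adenosine, about Km. Analogue tested at 100 μM, reported as percent inhibition.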

[5] = molecular target: T1, Adenosine deaminase (Bos taurus); assay: Tested for inhibition against calf intestinal mucosa adenosine deaminase (ADA); type: tissue-based; conditions: concentration not given here; method in brief: as §3
B16 [6] = assay: Tested in vitro inhibitory activity against murine B16 melanoma cells line; type: functional; conditions: Mus musculus, read-out: ID50 (the source's name)
Method in brief: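 B16 cells maintained in RPMI-1640 with 15% heat-inactivated FBS and antibiotics (doubling time 21 h); 2-3 × 10^3 cells seeded day 0, graded analogue concentrations added day 1, 3 days at 37 °C. MTT 4 h, formazan solubilized in acidic isopropanol, absorbance read; ID50 from curve fit of 12 concentrations, eight determinations each.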

L1210 (1565) [7] = assay: Tested in vitro inhibitory activity against murine L 1210 leukemia cells line; type: functional; conditions: Mus musculus, read-out: ID50 (the source's name)
Method in brief: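 L1210 cells in RPMI-1640 with 10% heat-inactivated FBS plus mercaptoethanol (doubling time 12 h); 1 × 10^3 cells seeded day 0, graded analogue concentrations added day 1, cultured 3 days at 37 °C. Growth read by MTT reduction (4 h), formazan in acidic isopropanol; ID50 fitted from 12 concentrations × eight determinations.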

B16 [8] = assay: Compound was tested in vitro for growth inhibitory activity against murine B16 melanoma cell line; type: functional; conditions: Mus musculus, read-out: ID50 (the source's name); method in brief: as §2
L1210 (1565) [9] = assay: Compound was tested in vitro for growth inhibitory activity against murine L1210 leukemia cell line; type: functional; conditions: Mus musculus, read-out: ID50 (the source's name)
Method in brief: as §2, with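 “Murine L1210” for “B16 melanoma”, “10%” for “15%”, “mercaptoethanol,” for “antibiotics,”, “1” for “2-3”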

Question: How did the Inhibition (Homo sapiens [1]) turn out when `OC[C@H]1OC(n2cnc3c(NCc4ccccc4)nncc32)[C@H](O)[C@@H]1O` (stereo partly specified) was run?
Answer: 45%

Question: Which IC50 (B16 [2]) does the source give for `OC[C@H]1OC(n2nnc3c(NCc4ccccc4)nncc32)[C@H](O)[C@@H]1O` (stereo partly specified) here?
Answer: 35.8 µg/mL (≈ 99.9 µM)

Question: And the Inhibition (Homo sapiens [3])?
Answer: 34%

Question: Which inhibition [4] does the source give for `Nc1nncc2c1ncn2[C@@H]1O[C@H](CO)[C@@H](O)[C@H]1O` here?
Answer: 15%

Question: How did the inhibition [5] turn out when `Nc1nncc2c1nnn2C1O[C@H](CO)[C@@H](O)[C@H]1O` (stereo partly specified) was run?
Answer: 7%

Question: For `Nc1ccn([C@@H]2O[C@H](CO)[C@@H](O)[C@@H]2O)c(=O)n1` [CYTARABINE], which IC50 (B16 [6]) is on record?
Answer: < 0.1 µg/mL

Question: And the IC50 (L1210 (1565) [7])?
Answer: < 0.1 µg/mL

Question: Which results are given for `O=c1[nH]cc(F)c(=O)[nH]1` [FLUOROURACIL]?
Answer: IC50 (B16 [6]): < 0.1 µg/mL; IC50 (L1210 (1565) [7]): < 0.1 µg/mL

Question: `CN(Cc1cnc2nc(N)nc(N)c2n1)c1ccc(C(=O)N[C@@H](CCC(=O)O)C(=O)O)cc1` [METHOTREXATE] was tested. Which IC50 (B16 [8]) did it give?
Answer: < 0.1 µg/mL

Question: And the IC50 (L1210 (1565) [9])?
Answer: < 0.1 µg/mL
